Experimental data as given in ChEMBL document CHEMBL1150797 (Antimicrob Agents Chemother, 2007).

Legend:
[1] = Tmax in tuberculosis patient at 750 mg, po coadministered with 600 mg, po rifampin; format: ADME, organism-based; settings: human, in vivo
Outline: (§1)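 Plasma was sampled predose and at 1–12 h (nine points). Assay: spiked with internal standard, chloroform extraction, derivatization, HPLC-UV at 215 nm, LLOQ 0.05 mg/liter. Noncompartmental analysis: Cmax and Tmax observed, t1/2 = 0.693/β, AUC0-24 by linear-log trapezoid.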

[2] = system: Homo sapiens; assay: Cmax in tuberculosis patient at 750 mg, po coadministered with 600 mg, po rifampin; format: ADME, organism-based; design: dose 750 mg, route oral; settings: in vivo; outline: as §1
[3] = Tmax in tuberculosis patient at 750 mg, po coadministered with 450 mg, po rifampin; format: ADME, organism-based; settings: human, in vivo; outline: as §1
[4] = Half life in tuberculosis patient at 750 mg, po coadministered with 450 mg, po rifampin; format: ADME, organism-based; settings: human, in vivo; outline: as §1
[5] = AUC (0 to 24 hrs) in tuberculosis patient at 750 mg, po coadministered with 450 mg, po rifampin; format: ADME, organism-based; design: dose 750 mg, time < 24 hr, route oral; settings: human, plasma; outline: as §1
[6] = system: Homo sapiens; assay: Cmax in tuberculosis patient at 750 mg, po coadministered with 450 mg, po rifampin; format: ADME, organism-based; design: dose 750 mg, route oral; settings: in vivo; outline: as §1
[7] = AUC (0 to 24 hrs) in tuberculosis patient at 750 mg, po coadministered with 600 mg, po rifampin; format: ADME, organism-based; design: time < 24 hr, dose 750 mg, route oral; settings: human, plasma; outline: as §1
[8] = Half life in tuberculosis patient at 750 mg, po coadministered with 600 mg, po rifampin; format: ADME, organism-based; settings: human, in vivo; outline: as §1
[9] = Cmax in tuberculosis patient at 1500 mg, po coadministered with 450 mg, po rifampin; format: ADME, organism-based; design: dose 1500 mg, route oral; settings: human, in vivo
Outline: (§2)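 Venous plasma was drawn predose and at 1, 1.5, 2, 2.5, 3, 4, 6 and 12 h. Assay: solid-phase extraction, HPLC-UV at 266 nm, LLOQ 0.1 mg/liter. Cmax and Tmax were observed values; noncompartmental analysis gave t1/2 as 0.693/β and AUC0-24 by linear-log trapezoid with C24 extrapolated.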

[10] = Cmax in tuberculosis patient at 1500 mg, po coadministered with 600 mg, po rifampin; format: ADME, organism-based; design: dose 1500 mg, route oral; settings: human, in vivo; outline: as §2
[11] = AUC (0 to 24 hrs) in tuberculosis patient at 1500 mg, po coadministered with 450 mg, po rifampin; format: ADME, organism-based; design: time < 24 hr, dose 1500 mg, route oral; settings: human, plasma; outline: as §2
[12] = Half life in tuberculosis patient at 1500 mg, po coadministered with 450 mg, po rifampin; format: ADME, organism-based; settings: human, in vivo; outline: as §2
[13] = Tmax in tuberculosis patient at 1500 mg, po coadministered with 600 mg, po rifampin; format: ADME, organism-based; settings: human, in vivo; outline: as §2
[14] = AUC (0 to 24 hrs) in tuberculosis patient at 1500 mg, po coadministered with 600 mg, po rifampin; format: ADME, organism-based; design: dose 1500 mg, time < 24 hr, route oral; settings: human, plasma; outline: as §2
[15] = Tmax in tuberculosis patient at 1500 mg, po coadministered with 450 mg, po rifampin; format: ADME, organism-based; settings: human, in vivo; outline: as §2
[16] = Half life in tuberculosis patient at 1500 mg, po coadministered with 600 mg, po rifampin; format: ADME, organism-based; settings: human, in vivo; outline: as §2
[17] = system: Homo sapiens; assay: Tmax in tuberculosis patient assessed as desacetylrifampin level at 600 mg, po; format: ADME, organism-based; settings: in vivo
[18] = Cmax in human tuberculosis patient at 600 mg, po; settings: in vivo
[19] = clinical; settings: human, plasma, po, 450 mg
[20] = Tmax in tuberculosis patient at 450 mg, po; format: ADME, organism-based; settings: human, in vivo
[21] = clinical; settings: human, plasma, po, 600 mg
[22] = Apparent volume of distribution in tuberculosis patient at 450 mg, po; format: ADME, organism-based; settings: human, in vivo, read-out: Vc/F
[23] = system: Homo sapiens; assay: Tmax in tuberculosis patient assessed as desacetylrifampin level at 450 mg, po; format: ADME, organism-based; settings: in vivo
[24] = Apparent clearance in tuberculosis patient at 600 mg, po; format: ADME, organism-based; settings: human, in vivo
[25] = Apparent volume of distribution in tuberculosis patient at 600 mg, po; format: ADME, organism-based; settings: human, in vivo, read-out: Vc/F
[26] = Apparent clearance in tuberculosis patient at 450 mg, po; format: ADME, organism-based; settings: human, in vivo
[27] = system: Homo sapiens; assay: Tmax in tuberculosis patient at 600 mg, po; format: ADME, organism-based; settings: in vivo

In the case of CC[C@@H](CO)NCCN[C@@H](CC)CO [ETHAMBUTOL], the Tmax [1] is reported as 2.5 h, the Cmax [2] is reported as 2.3 h and the Tmax [3] is reported as 2.5 h. For the same compound, the half-life [4] was 252 min, the AUC(0-t) at 24 h [5] was 14400 ng·h/mL and the Cmax [6] was 2.4 h. It also gave an AUC(0-t) at 24 h [7] of 14700 ng·h/mL and a half-life [8] of 276 min.

NC(=O)c1cnccn1 [PYRAZINAMIDE] showed a Cmax [9] of 43800 ng/mL, a Cmax [10] of 46000 ng/mL and an AUC(0-t) at 24 h [11] of 473 µg·h/mL. The half-life [12] was 396 min, the Tmax [13] was 2.5 h and the AUC(0-t) at 24 h [14] was 514 µg·h/mL. It also gave a Tmax [15] of 2.75 h and a half-life [16] of 414 min.

Work on CO[C@H]1/C=C/O[C@@]2(C)Oc3c(C)c(O)c4c(O)c(c(/C=N/N5CCN(C)CC5)c(O)c4c3C2=O)NC(=O)/C(C)=C\C=C\[C@H](C)[C@H](O)[C@@H](C)[C@@H](O)[C@@H](C)[C@H](OC(C)=O)[C@@H]1C [RIFAMPIN] yielded a Tmax [17] of 4 h, a Cmax [18] of 15600 ng/mL and an AUC(0-t) at 24 h [19] of 48500 ng·h/mL. It also gave a Tmax [20] of 2 h, an AUC(0-t) at 24 h [21] of 79700 ng·h/mL and a Vd/F [22] of 25.3 L. It also gave a Tmax [23] of 4 h, a CL/F [24] of 125 mL/min and a Vd/F [25] of 23.3 L. The CL/F [26] was 153 mL/min and the Tmax [27] was 1 h.
